In PMC5773287 (ACS nano, 2017):
pIC50: −log10 of the molar value. Numbered stars: 1 amine (or outer) side, 2 acyl side, 3 side chain; on linkers, the order of the positions; unused ones are H or OH. Peptide text beside a SMILES is read from it. * marks the point of attachment. X1 = Nc1nc2[nH]cc(CCc3ccc(C(=O)*)cc3)c2c(=O)[nH]1; γGlu = O=C(O)[C@H](CCC(=O)[*:2])N[*:1]

Assays:
[1] = tested on: GL261 mouse glioma cell line; assay: Cytotoxicity assay against the mouse glioma cell line GL261
[2] = type: physicochemical; conditions: for hydrogel formation: 30 mM in 1× DPBS solution, overnight ageing, vial inversion; for self-assembled morphology (cryo-TEM): 1× DPBS, aged over 24 h at room temperature, PemFE 4 mM, C12FE 10 mM
Method in brief: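 Self-assembled nanostructures imaged by cryo-TEM after aging over 24 h at room temperature. For gelation, lyophilized test peptide powder was dissolved in 1× DPBS at a final 30 mM and sonicated 2 min to aid dissolution. Samples were aged overnight, and gel formation was recorded by photographing inverted vials.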

[3] = Cytotoxicity assay against the mouse glioma cell line GL261

Row | Compound | pIC50 ([1]; Mus musculus, GL261, read-out: IC50 (cytotoxicity)) | hydrogel formation [2] | self-assembled morphology (cryo-TEM) [2] | pIC50 [3] | cell toxicity ([1]; GL261 cells, concentrations up to 100 μM)
1 | Nc1nc2[nH]cc(CCc3ccc(C(=O)N[C@@H](CCC(=O)O)C(=O)O)cc3)c2c(=O)[nH]1 [Pem, Pemetrexed, reference compound] | 6.89 | – | – | – | –
2 | Nc1nc2[nH]cc(CCc3ccc(C(=O)N[C@@H](CCC(=O)N[C@@H](Cc4ccccc4)C(=O)N[C@@H](Cc4ccccc4)C(=O)N[C@@H](CCC(=O)O)C(=O)N[C@@H](CCC(=O)O)C(=O)O)C(=O)O)cc3)c2c(=O)[nH]1 [PemFE] ({X1-γGlu}-FFEE-OH) | – | formation of self-supporting hydrogels | filamentous nanostructures | 5.64 | –
3 | FFEE [C12FE] | – | formation of self-supporting hydrogels | filamentous nanostructures | – | did not show any significant cell toxicity
